# Measurements: ChEMBL document CHEMBL2331406, “In vitro activity of scorpiand-like azamacrocycle derivatives in promastigotes and intracellular amastigotes of Leishmania infantum and Leishmania braziliensis” (Eur J Med Chem, 2013)
# pIC50: −log10 of the molar value. Active and inactive are the calls of the source. The calls are words filed in the database; no cut-off is given here.
# Experiments:
# [1] = Selectivity index, ratio of IC50 for mouse J774.2 cells to IC50 for amastigote form of Leishmania braziliensis MHOM/BR/1975/M2904 infected in J774.2 cells; type: toxicity, cell-based
# Summary of the method: (§1)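 J774.2 macrophages in MEM + 2 mM glutamine + 20% inactivated FCS were infected with stationary-phase promastigotes (10:1) for 24 h at 37 °C, 5% CO2. After washing, compounds were added at […] for 72 h. Amastigote reduction was scored in methanol-fixed, Giemsa-stained preparations; IC50 by regression; triplicates. SI = J774.2 IC50 (72 h flow cytometry)/amastigote IC50; ratio is versus Glucantime SI.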
# [2] = Selectivity index, ratio of IC50 for mouse J774.2 cells to IC50 for axenic amastigote form of Leishmania braziliensis MHOM/BR/1975/M2904; type: toxicity
# Summary of the method: (§2)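 Axenic amastigotes obtained by 3-day promastigote transformation in supplemented M199 + 10% heat-inactivated FCS, pH 5.4, 37 °C. […] Host toxicity: J774.2, 72 h, PI/FDA flow cytometry. SI = macrophage IC50/axenic amastigote IC50; ratio is compound SI over Glucantime SI.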
# Leishmania infantum [3] = assay: Antileishmanial activity against axenic amastigote form of Leishmania infantum MCAN/ES/2001/UCM-10 after 72 hrs by haemocytometric analysis; type: functional, organism-based
# Summary of the method: (§3)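 Axenic amastigotes made by culturing promastigotes 3 days at 37 °C in M199 with 10% heat-inactivated FCS plus organic acids, amino acids, sucrose, bicarbonate, MES, haemin and gentamicin, pH 5.4. Compound effect counted in a Neubauer haemocytometer chamber. IC50 by linear regression of Kc values at 1, 10, 25, 50 and 100.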
# [4] = Selectivity index, ratio of IC50 for mouse J774.2 cells to IC50 for amastigote form of Leishmania infantum MCAN/ES/2001/UCM-10 infected in J774.2 cells; type: toxicity, cell-based; summary of the method: as §1
# [5] = Selectivity index, ratio of IC50 for mouse J774.2 cells to IC50 for promastigote form of Leishmania braziliensis MHOM/BR/1975/M2904; type: toxicity
# Leishmania braziliensis [6] = assay: Antileishmanial activity against amastigote form of Leishmania braziliensis MHOM/BR/1975/M2904 infected in J774.2 cells after 72 hrs by haemocytometric analysis; type: functional, cell-based, MHOM/BR/75/M2904
# Summary of the method: (§4)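 J774.2 macrophages grown in MEM with 2 mM glutamine and 20% inactivated FCS at 37 °C in 5% CO2. Infected with stationary-phase promastigotes at 10:1 for 24 h, then washed free of non-phagocytosed parasites. Compounds at 1, 10, 25, 50 and 100 for 72 h. Amastigotes counted on methanol-fixed, Giemsa-stained preparations and % reduction taken vs untreated. IC50 by linear regression of Kc values; three separate determinations.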
# Leishmania braziliensis [7] = assay: Antileishmanial activity against axenic amastigote form of Leishmania braziliensis MHOM/BR/1975/M2904 after 72 hrs by haemocytometric analysis; type: functional, MHOM/BR/75/M2904; summary of the method: as §3
# Leishmania infantum [8] = assay: Antileishmanial activity against promastigote form of Leishmania infantum MCAN/ES/2001/UCM-10 after 72 hrs by haemocytometric analysis; type: functional, organism-based
# Summary of the method: (§5)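 Promastigotes grown at 28 °C in MTL medium with 10% inactivated FCS. Compounds in DMSO (0.1%), diluted in culture medium to 100, 50, 25, 10 and 1. Cells counted at 72 h in a Neubauer haemocytometric chamber. IC50 (50% inhibition) by linear regression of Kc values.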
# [9] = Selectivity index, ratio of IC50 for mouse J774.2 cells to IC50 for axenic amastigote form of Leishmania infantum MCAN/ES/2001/UCM-10; type: toxicity; summary of the method: as §2
# Leishmania infantum [10] = assay: Antileishmanial activity against amastigote form of Leishmania infantum MCAN/ES/2001/UCM-10 infected in J774.2 cells after 72 hrs by haemocytometric analysis; type: functional, organism-based; summary of the method: as §4
# [11] = Selectivity index, ratio of IC50 for mouse J774.2 cells to IC50 for promastigote form of Leishmania infantum MCAN/ES/2001/UCM-10; type: toxicity
# Summary of the method: (§6)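 J774.2 toxicity: 72 h at the same concentrations, viability by flow cytometry with propidium iodide/fluorescein diacetate; IC50 by linear regression. SI = macrophage IC50/parasite IC50; ratio is compound SI over Glucantime SI.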
# Leishmania braziliensis [12] = assay: Antileishmanial activity against promastigote form of […] MHOM/BR/1975/M2904 infected in J774.2 cells assessed as inhibition of number of amastigotes per host cell at IC25 concentration incubated for 12 hrs followed by compound washout measured after 48 hrs by microscopic analysis; type: functional; conditions: MHOM/BR/75/M2904
# Summary of the method: (§7)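 J774.2 cells seeded at 1 × 10^4 cells/well on coverslips and cultured 2 days. Infected with promastigotes at 10:1 with drug at IC25 added immediately, for 12 h at 37 °C in 5% CO2. Parasites and drug washed out, then grown 10 days with washing and fresh medium every 48 h. On methanol-fixed, Giemsa-stained slides, % infected cells and amastigotes per infected cell scored from more than 200 host cells. Three determinations.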
# Leishmania infantum [13] = assay: Antileishmanial activity against promastigote form of Leishmania infantum MCAN/ES/2001/UCM-10 infected in J774.2 cells assessed as inhibition of infection in host cells at IC25 concentration incubated for 12 hrs followed by compound washout measured after 48 hrs by microscopic analysis; type: functional; summary of the method: as §7
# Leishmania infantum [14] = assay: Antileishmanial activity against promastigote form of Leishmania infantum MCAN/ES/2001/UCM-10 infected in J774.2 cells assessed as inhibition of number of amastigotes per host cell at IC25 concentration incubated for 12 hrs followed by compound washout measured after 48 hrs by microscopic analysis; type: functional; summary of the method: as §7
# Leishmania braziliensis [15] = assay: Antileishmanial activity against promastigote form of […] Leishmania braziliensis MHOM/BR/1975/M2904 infected in J774.2 cells assessed as inhibition of infection in host cells at IC25 concentration incubated for 12 hrs […] by microscopic analysis; type: functional; conditions: MHOM/BR/75/M2904
# [16] = Ratio of compound selectivity index to glucantime selectivity index for amastigote form of Leishmania braziliensis MHOM/BR/1975/M2904 infected in J774.2 cells over mouse J774.2 cells; summary of the method: as §1
# [17] = Ratio of compound selectivity index to glucantime selectivity index for promastigote form of Leishmania braziliensis MHOM/BR/1975/M2904 over mouse J774.2 cells
# Leishmania braziliensis [18] = assay: Antileishmanial activity against promastigote form of Leishmania braziliensis MHOM/BR/1975/M2904 assessed as empty cytoplasmic at IC25 concentration after 96 hrs by MET microscopic analysis; type: functional; conditions: MHOM/BR/75/M2904
# Summary of the method: (§8)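 Promastigotes at 5 × 10^5 cells/mL in MTL medium with compound at IC25 for 96 h. Ultrastructure examined by transmission electron microscopy against untreated control parasites.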
# J774.2 = assay: Cytotoxicity against mouse J774.2 cells after 72 hrs by PI-staining based flow cytometric analysis; type: cell-based; conditions: J774.2, 72 h
# Summary of the method: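 J774.2 macrophages (ECACC 91051511, female BALB/c mouse tumour) treated 72 h with 100, 50, 25, 10 and 1 of compound. Propidium iodide then fluorescein diacetate each added for 10 min at 28 °C in the dark. Cells pelleted at 400g, washed in PBS and analysed by flow cytometry. Viability % vs control; IC50 by linear regression of Kc values.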
# Leishmania braziliensis [19] = assay: Antileishmanial activity against promastigote form of Leishmania braziliensis MHOM/BR/1975/M2904 assessed as mortality at IC25 concentration after 96 hrs by MET microscopic analysis; type: functional; conditions: MHOM/BR/75/M2904; summary of the method: as §8
# Leishmania braziliensis [20] = assay: Antileishmanial activity against promastigote form of Leishmania braziliensis MHOM/BR/1975/M2904 assessed as electro-dense vesicles at IC25 concentration after 96 hrs by MET microscopic analysis; type: functional; conditions: MHOM/BR/75/M2904; summary of the method: as §8
# [21] = Ratio of compound selectivity index to glucantime selectivity index for axenic amastigote form of Leishmania infantum MCAN/ES/2001/UCM-10 over mouse J774.2 cells; summary of the method: as §2
# [22] = Ratio of compound selectivity index to glucantime selectivity index for axenic amastigote form of Leishmania braziliensis MHOM/BR/1975/M2904 over mouse J774.2 cells; summary of the method: as §2
# Leishmania braziliensis [23] = assay: Antileishmanial activity against promastigote form of Leishmania braziliensis MHOM/BR/1975/M2904 after 72 hrs by haemocytometric analysis; type: functional; conditions: MHOM/BR/75/M2904, 72 h; summary of the method: as §5
# [24] = Ratio of compound selectivity index to glucantime selectivity index for promastigote form of Leishmania infantum MCAN/ES/2001/UCM-10 over mouse J774.2 cells; summary of the method: as §6
# [25] = Ratio of compound selectivity index to glucantime selectivity index for amastigote form of Leishmania infantum MCAN/ES/2001/UCM-10 infected in J774.2 cells over mouse J774.2 cells; summary of the method: as §1
# Leishmania braziliensis [26] = assay: Antileishmanial activity against promastigote form of Leishmania braziliensis MHOM/BR/1975/M2904 assessed as cytoplasmic alterations at IC25 concentration after 96 hrs by MET microscopic analysis; type: functional; conditions: MHOM/BR/75/M2904; summary of the method: as §8
# [27] = J774.2 cells, read-out: Ratio IC50
# [28] = Leishmania infantum, MCAN/ES/2001/UCM-10, 72 h
compound,measurement,setting,value
MEGLUMINE ANTIMONATE [listing 1 of 2 here],Ratio IC50,[1],0.8
same,Ratio IC50,[2],0.5
same,pIC50,Leishmania infantum [3],4.51
same,Ratio IC50,[4],0.5
same,Ratio IC50,[5],0.6
same,pIC50,Leishmania braziliensis [6]; j774.2,4.71
same,pIC50,Leishmania braziliensis [7],4.51
same,pIC50,Leishmania infantum [8],4.74
same,Ratio IC50,[9],0.5
same,pIC50,Leishmania infantum [10]; j774.2,4.51
same,Ratio IC50,[11],0.8
MEGLUMINE ANTIMONATE [listing 2 of 2 here],inhibition,Leishmania braziliensis [12],37%
same,inhibition,Leishmania infantum [13],24%
same,inhibition,Leishmania infantum [14],30%
same,inhibition,Leishmania braziliensis [15],22%
Br.NCCCNCCN1CCNCc2cccc(n2)CNCC1,selectivity ratio,[1]; [27],11.5
same,selectivity ratio,[2]; [27],7
same,pIC50,Leishmania infantum [3]; [28],4.53
same,Ratio,[16],14
same,Ratio,[17],24
same,Activity,Leishmania braziliensis [18],Active
same,pIC50,J774.2,3.66
same,Activity,Leishmania braziliensis [19],Active
same,selectivity ratio,[4]; [27],4.9
same,Activity,Leishmania braziliensis [20],Active
same,selectivity ratio,[5]; [27],14.2
same,Ratio,[21],15
same,pIC50,"Leishmania braziliensis [6]; Leishmania braziliensis, MHOM/BR/75/M2904, J774.2, 72 h",4.72
same,Ratio,[22],14
same,pIC50,"Leishmania braziliensis [7]; Leishmania braziliensis, MHOM/BR/75/M2904, 72 h",4.50
same,pIC50,Leishmania infantum [8]; [28],4.62
same,pIC50,Leishmania braziliensis [23],4.81
same,selectivity ratio,[9]; [27],7.4
same,Ratio,[24],11
same,pIC50,"Leishmania infantum [10]; Leishmania infantum, MCAN/ES/2001/UCM-10, J774.2, 72 h",4.35
same,Ratio,[25],10
same,selectivity ratio,[11]; [27],9.1
same,Activity,Leishmania braziliensis [26],Active
